Results: ChEMBL document CHEMBL3098111, “Discovery of 2,5-diarylnicotinamides as selective orexin-2 receptor antagonists (2-SORAs)” (Bioorg Med Chem Lett, 2013)
Calls of active or inactive are those of the source. No cut-off for these calls is given here.

What was measured:
Rattus norvegicus [1] = species on record: Rattus norvegicus; test: Inhibition of rat strychnine-sensitive glycine receptor at 10 uM relative to control
Oryctolagus cuniculus = species on record: Oryctolagus cuniculus; test: Inhibition of rabbit monoamine transporter at 0.1 uM relative to control
[2] = target: Delta-type opioid receptor (Homo sapiens) (UniProt P41143); test: Inhibition of human delta opioid receptor at 10 uM relative to control
Rattus norvegicus [3] = species on record: Rattus norvegicus; test: Inhibition of rat AMPA receptor at 10 uM relative to control
[4] = target: Platelet-activating factor receptor (Homo sapiens) (UniProt P25105); test: Inhibition of human PAF receptor at 10 uM relative to control
[5] = target: Gastrin/cholecystokinin type B receptor (Homo sapiens) (UniProt P32239); test: Inhibition of human CCKB receptor at 10 uM relative to control
[6] = target: Alpha-2C adrenergic receptor (Homo sapiens) (UniProt P18825); test: Inhibition of human alpha2C adrenergic receptor at 10 uM relative to control
Rattus norvegicus [7] = test: Antiinsomnic activity in rat EEG model assessed as decrease in active wake time at 15 mg/kg, po; type: functional, organism-based; set-up: dose 15 mg/kg
Procedure, shortened: (§1)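 Rats with EEG telemetry given 15 mg/kg orally during their active period, vehicle 20% Vitamin E TPGS in water. Sleep architecture (active wake, light sleep, delta and REM sleep) scored from EEG.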

Rattus norvegicus [8] = species on record: Rattus norvegicus; test: Inhibition of rat N-type calcium channel at 10 uM relative to control
[9] = target: Beta-3 adrenergic receptor (Homo sapiens) (UniProt P13945); test: Inhibition of human beta3 adrenergic receptor at 10 uM relative to control
Rattus norvegicus [10] = species on record: Rattus norvegicus; test: Inhibition of rat ATP-sensitive potassium channel at 10 uM relative to control
[11] = target: Small conductance calcium-activated potassium channel (Rattus norvegicus) (UniProt P70604+P70606+P70605); test: Inhibition of rat potassium channel [SKCA] at 10 uM relative to control; type: protein assay
[12] = target: C-X-C chemokine receptor type 2 (Homo sapiens) (UniProt P25025); test: Inhibition of human CXCR2 at 10 uM relative to control
Bos taurus = species on record: Bos taurus; test: Inhibition of bovine PKA at 100 uM relative to control
[13] = target: Galanin receptor type 2 (Homo sapiens) (UniProt O43603); test: Inhibition of human GAL2 receptor at 10 uM relative to control
[14] = target: Receptor-type tyrosine-protein phosphatase C (Homo sapiens) (UniProt P08575); test: Inhibition of human CD45 at 10 uM relative to control
[15] = target: Calcitonin gene-related peptide type 1 receptor (Homo sapiens) (UniProt Q16602); test: Inhibition of human CGRP1 at 10 uM relative to control
Caspase-1 (Homo sapiens) = Caspase-1 (Homo sapiens) (UniProt P29466); test: Inhibition of human caspase 1 at 10 uM relative to control
[16] = target: Adenosine receptor A3 (Homo sapiens) (UniProt P0DMS8); test: Inhibition of human adenosine A3 receptor at 10 uM relative to control
Rattus norvegicus [17] = test: Antiinsomnic activity in rat EEG model assessed as decrease in light sleep time at 15 mg/kg, po; type: functional, organism-based; set-up: dose 15 mg/kg; procedure, shortened: as §1
[18] = target: D(2) dopamine receptor (Homo sapiens) (UniProt P14416); test: Inhibition of human dopamine D2S receptor at 10 uM relative to control
[19] = target: Tyrosine-protein phosphatase non-receptor type 2 (Homo sapiens) (UniProt P17706); test: Inhibition of human TCPTP at 10 uM relative to control
[20] = target: Peroxisome proliferator-activated receptor gamma (Homo sapiens) (UniProt P37231); test: Inhibition of human PPARgamma at 10 uM relative to control
[21] = target: Prostacyclin receptor (Homo sapiens) (UniProt P43119); test: Inhibition of human prostanoid IP receptor at 10 uM relative to control
Rattus norvegicus [22] = test: Antiinsomnic activity in rat EEG model assessed as increase in REM sleep time at 15 mg/kg, po; type: functional, organism-based; set-up: dose 15 mg/kg; procedure, shortened: as §1
[23] = target: Type-1 angiotensin II receptor (Homo sapiens) (UniProt P30556); test: Inhibition of human angiotensin AT1 receptor at 10 uM relative to control
[24] = target: 5-hydroxytryptamine receptor 4 (Cavia porcellus) (UniProt O70528); test: Inhibition of guinea pig 5-HT4 receptor at 10 uM relative to control
[25] = target: Mitogen-activated protein kinase 3 (Homo sapiens) (UniProt P27361); test: Inhibition of human MAPK3 at 100 uM relative to control
[26] = target: Substance-P receptor (Homo sapiens) (UniProt P25103); test: Inhibition of human NK1 receptor at 10 uM relative to control
Rattus norvegicus [27] = species on record: Rattus norvegicus; test: Inhibition of rat 5-HT1 receptor at 10 uM relative to control
[28] = target: Prostaglandin D2 receptor (Homo sapiens) (UniProt Q13258); test: Inhibition of human prostanoid DP receptor at 10 uM relative to control
[29] = target: D(1A) dopamine receptor (Homo sapiens) (UniProt P21728); test: Inhibition of human dopamine D1 receptor at 10 uM relative to control
[30] = target: Vasoactive intestinal polypeptide receptor 1 (Homo sapiens) (UniProt P32241); test: Inhibition of human VIP1 receptor at 10 uM relative to control
[31] = target: 5-hydroxytryptamine receptor 6 (Homo sapiens) (UniProt P50406); test: Inhibition of human 5-HT6 receptor at 10 uM relative to control
[32] = target: Muscarinic acetylcholine receptor M4 (Homo sapiens) (UniProt P08173); test: Inhibition of human muscarinic M4 receptor at 10 uM relative to control
[33] = target: Cannabinoid receptor 2 (Homo sapiens) (UniProt P34972); test: Inhibition of human CB2 receptor at 10 uM relative to control
Rattus norvegicus [34] = species on record: Rattus norvegicus; test: Inhibition of rat GABAB receptor at 10 uM relative to control
[35] = target: cGMP-specific 3',5'-cyclic phosphodiesterase (Homo sapiens) (UniProt O76074); test: Inhibition of human PDE5 at 100 uM relative to control
[36] = target: T1, 5-hydroxytryptamine receptor 1A (Homo sapiens) (UniProt P08908); test: Inhibition of human 5-HT1A receptor at 10 uM relative to control
T1 sequence (whole entry): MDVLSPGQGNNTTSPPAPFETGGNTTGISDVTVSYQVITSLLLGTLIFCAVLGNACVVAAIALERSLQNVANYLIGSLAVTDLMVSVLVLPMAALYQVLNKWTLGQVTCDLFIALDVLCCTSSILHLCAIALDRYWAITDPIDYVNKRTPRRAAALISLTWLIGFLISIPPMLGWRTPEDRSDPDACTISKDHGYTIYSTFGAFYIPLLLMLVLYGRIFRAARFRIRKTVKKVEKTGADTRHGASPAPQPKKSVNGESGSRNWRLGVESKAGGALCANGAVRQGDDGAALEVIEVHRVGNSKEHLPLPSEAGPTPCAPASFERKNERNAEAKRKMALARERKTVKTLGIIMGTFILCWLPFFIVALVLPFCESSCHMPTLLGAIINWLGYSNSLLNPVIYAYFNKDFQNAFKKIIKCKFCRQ

Sequence of Mitogen-activated protein kinase 3 (Homo sapiens) (P27361 whole entry): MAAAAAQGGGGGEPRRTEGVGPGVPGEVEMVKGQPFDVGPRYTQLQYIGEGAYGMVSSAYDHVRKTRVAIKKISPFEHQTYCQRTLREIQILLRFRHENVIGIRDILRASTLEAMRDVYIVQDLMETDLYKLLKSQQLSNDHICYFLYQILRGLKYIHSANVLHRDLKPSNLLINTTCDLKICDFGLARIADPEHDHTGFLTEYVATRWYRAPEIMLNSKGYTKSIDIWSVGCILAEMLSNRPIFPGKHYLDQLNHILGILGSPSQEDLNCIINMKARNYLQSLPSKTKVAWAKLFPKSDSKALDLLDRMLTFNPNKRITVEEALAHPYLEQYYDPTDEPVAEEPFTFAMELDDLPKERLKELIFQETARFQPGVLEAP
Sequence of Receptor-type tyrosine-protein phosphatase C (Homo sapiens) (P08575 whole entry): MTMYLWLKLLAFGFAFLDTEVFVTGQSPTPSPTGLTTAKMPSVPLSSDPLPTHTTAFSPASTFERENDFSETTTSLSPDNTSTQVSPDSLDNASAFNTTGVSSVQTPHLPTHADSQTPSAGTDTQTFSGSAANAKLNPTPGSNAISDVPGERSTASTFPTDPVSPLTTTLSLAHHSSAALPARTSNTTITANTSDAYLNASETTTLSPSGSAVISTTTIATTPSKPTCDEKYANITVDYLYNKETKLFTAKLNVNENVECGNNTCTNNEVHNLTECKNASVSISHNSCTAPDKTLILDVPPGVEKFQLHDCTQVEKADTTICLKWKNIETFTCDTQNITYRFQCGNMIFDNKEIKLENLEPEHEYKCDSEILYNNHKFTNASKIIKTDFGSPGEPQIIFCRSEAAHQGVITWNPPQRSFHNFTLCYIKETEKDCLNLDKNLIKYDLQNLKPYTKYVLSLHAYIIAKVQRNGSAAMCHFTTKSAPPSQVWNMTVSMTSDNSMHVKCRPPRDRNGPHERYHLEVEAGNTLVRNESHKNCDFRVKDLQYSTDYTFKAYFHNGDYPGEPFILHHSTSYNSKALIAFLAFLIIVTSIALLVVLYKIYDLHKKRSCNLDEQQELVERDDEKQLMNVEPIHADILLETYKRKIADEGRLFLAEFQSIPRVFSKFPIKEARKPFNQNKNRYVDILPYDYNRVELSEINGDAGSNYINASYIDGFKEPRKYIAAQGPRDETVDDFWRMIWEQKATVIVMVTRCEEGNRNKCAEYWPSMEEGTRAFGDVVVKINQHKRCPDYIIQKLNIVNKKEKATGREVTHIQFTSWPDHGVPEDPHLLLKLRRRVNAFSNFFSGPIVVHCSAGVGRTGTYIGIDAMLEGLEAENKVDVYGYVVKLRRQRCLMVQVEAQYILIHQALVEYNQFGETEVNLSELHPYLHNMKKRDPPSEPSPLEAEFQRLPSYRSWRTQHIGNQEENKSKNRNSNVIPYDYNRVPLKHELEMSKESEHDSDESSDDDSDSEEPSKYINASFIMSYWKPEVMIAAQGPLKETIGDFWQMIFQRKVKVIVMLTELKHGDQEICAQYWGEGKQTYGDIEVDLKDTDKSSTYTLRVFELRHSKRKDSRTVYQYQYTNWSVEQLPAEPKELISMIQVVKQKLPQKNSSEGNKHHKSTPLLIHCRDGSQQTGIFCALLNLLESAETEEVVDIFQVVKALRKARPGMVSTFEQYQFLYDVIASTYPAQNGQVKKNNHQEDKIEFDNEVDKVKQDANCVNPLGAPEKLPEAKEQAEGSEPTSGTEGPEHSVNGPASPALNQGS
Sequence of D(2) dopamine receptor (Homo sapiens) (P14416 whole entry): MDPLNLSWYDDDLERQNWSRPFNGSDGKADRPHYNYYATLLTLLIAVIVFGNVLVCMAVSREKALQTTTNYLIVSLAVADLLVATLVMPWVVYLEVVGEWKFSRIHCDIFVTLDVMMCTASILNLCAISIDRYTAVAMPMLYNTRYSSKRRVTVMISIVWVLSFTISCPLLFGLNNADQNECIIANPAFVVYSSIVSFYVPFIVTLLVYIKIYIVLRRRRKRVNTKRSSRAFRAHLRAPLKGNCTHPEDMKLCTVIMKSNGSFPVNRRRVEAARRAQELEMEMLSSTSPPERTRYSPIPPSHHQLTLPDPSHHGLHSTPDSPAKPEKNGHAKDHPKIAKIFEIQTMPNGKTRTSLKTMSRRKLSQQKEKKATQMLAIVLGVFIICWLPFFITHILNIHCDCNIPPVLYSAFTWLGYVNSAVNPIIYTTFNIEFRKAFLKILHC
Sequence of Peroxisome proliferator-activated receptor gamma (Homo sapiens) (P37231 whole entry): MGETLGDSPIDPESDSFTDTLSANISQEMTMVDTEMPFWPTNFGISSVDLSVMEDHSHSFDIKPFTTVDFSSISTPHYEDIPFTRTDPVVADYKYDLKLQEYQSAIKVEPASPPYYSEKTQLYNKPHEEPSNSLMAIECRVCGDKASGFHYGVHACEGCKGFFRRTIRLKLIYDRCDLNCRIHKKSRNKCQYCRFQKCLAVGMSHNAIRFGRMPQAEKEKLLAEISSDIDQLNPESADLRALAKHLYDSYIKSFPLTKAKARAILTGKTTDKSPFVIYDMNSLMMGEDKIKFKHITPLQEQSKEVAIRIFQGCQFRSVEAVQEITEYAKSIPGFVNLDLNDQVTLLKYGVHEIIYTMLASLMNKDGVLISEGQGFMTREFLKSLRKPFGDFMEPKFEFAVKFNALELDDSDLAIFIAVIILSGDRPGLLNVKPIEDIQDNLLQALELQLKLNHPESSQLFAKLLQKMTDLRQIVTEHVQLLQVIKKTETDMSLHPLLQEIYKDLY
Sequence of Cannabinoid receptor 2 (Homo sapiens) (P34972 whole entry): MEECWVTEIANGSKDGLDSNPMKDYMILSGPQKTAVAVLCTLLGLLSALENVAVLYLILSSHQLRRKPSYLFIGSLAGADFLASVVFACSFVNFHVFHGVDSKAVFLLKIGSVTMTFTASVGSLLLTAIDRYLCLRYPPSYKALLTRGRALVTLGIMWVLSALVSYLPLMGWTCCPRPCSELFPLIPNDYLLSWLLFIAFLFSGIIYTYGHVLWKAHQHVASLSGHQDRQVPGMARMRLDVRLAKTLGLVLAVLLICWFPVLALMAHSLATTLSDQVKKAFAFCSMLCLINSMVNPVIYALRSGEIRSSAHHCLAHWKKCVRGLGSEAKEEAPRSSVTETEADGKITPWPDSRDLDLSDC
Sequence of C-X-C chemokine receptor type 2 (Homo sapiens) (P25025 whole entry): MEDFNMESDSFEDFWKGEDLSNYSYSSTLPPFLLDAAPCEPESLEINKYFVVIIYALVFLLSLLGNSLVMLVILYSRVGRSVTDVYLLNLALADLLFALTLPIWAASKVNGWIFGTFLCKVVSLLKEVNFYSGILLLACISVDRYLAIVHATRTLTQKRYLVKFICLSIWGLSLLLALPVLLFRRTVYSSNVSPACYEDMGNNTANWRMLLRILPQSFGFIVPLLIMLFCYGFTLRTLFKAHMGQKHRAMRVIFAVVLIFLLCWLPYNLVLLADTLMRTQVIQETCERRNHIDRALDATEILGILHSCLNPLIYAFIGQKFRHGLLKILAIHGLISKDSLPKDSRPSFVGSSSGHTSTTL
Sequence of 5-hydroxytryptamine receptor 6 (Homo sapiens) (P50406 whole entry): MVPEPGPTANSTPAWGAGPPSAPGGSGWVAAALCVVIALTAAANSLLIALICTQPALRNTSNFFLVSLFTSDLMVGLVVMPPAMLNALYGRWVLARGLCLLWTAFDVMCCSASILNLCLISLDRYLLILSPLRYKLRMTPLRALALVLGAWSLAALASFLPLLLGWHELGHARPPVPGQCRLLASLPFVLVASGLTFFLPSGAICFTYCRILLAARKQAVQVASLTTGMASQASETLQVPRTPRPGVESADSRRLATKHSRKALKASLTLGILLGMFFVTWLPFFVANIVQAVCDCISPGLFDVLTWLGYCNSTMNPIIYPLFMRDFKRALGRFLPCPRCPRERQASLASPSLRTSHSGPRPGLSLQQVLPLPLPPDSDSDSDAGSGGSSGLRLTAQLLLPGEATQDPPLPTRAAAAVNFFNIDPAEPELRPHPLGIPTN
Sequence of Gastrin/cholecystokinin type B receptor (Homo sapiens) (P32239 whole entry): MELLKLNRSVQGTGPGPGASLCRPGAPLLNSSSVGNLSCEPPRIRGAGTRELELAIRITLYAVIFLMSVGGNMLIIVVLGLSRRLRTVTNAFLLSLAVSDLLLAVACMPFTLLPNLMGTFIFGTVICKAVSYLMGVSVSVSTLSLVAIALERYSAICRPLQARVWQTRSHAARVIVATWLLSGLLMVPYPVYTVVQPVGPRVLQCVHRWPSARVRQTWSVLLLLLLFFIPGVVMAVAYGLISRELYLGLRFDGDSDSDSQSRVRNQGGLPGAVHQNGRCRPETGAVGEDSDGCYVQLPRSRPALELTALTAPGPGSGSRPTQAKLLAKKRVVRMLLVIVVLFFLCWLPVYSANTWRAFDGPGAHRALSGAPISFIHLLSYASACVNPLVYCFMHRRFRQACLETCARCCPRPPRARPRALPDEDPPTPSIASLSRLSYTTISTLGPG
Sequence of Caspase-1 (Homo sapiens) (P29466 120-297 limits assumed): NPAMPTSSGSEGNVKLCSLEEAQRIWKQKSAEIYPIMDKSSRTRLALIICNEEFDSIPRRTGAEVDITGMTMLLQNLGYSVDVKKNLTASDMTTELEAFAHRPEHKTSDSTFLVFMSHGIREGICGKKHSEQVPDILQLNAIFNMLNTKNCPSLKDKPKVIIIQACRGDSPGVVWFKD
Sequence of Caspase-1 (Homo sapiens) (P29466 317-404 limits assumed): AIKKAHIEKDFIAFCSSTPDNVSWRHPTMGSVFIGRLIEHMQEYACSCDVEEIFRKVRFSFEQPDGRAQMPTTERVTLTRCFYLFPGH
Sequence of Prostacyclin receptor (Homo sapiens) (P43119 whole entry): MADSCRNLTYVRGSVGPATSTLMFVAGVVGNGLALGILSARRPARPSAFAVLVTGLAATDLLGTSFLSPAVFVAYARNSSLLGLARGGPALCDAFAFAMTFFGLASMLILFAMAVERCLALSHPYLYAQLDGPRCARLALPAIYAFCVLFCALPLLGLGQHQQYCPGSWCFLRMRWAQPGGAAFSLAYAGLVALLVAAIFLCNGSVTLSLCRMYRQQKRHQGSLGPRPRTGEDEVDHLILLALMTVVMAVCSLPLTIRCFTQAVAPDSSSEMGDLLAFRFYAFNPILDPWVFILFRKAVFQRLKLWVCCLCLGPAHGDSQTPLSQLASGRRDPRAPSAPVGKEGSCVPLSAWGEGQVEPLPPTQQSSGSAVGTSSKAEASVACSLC

Q: `COc1ccc(CNC(=O)c2cc(-c3cc(Cl)cc(Cl)c3)cnc2-c2cccnc2)cc1OC` was tested. Which inhibition (Rattus norvegicus [1]) did it give?
A: Its inhibition is -5%.

Q: What about the inhibition (Oryctolagus cuniculus) of the same molecule?
A: The inhibition was 7%.

Q: What about the inhibition [2] of the same molecule?
A: The inhibition was 8%.

Q: What about the inhibition (Rattus norvegicus [3]) of the same molecule?
A: Its inhibition is 9%.

Q: And the inhibition [4]?
A: The inhibition was 31%.

Q: What about the inhibition [5] of the same molecule?
A: Its inhibition is -4%.

Q: What about the inhibition [6] of the same molecule?
A: Its inhibition is 5%.

Q: And the Activity (Rattus norvegicus [7])?
A: Its Activity is “Active”.

Q: And the inhibition (Rattus norvegicus [8])?
A: Its inhibition is 2%.

Q: And the inhibition [9]?
A: The inhibition was 24%.

Q: And the inhibition (Rattus norvegicus [10])?
A: The inhibition was 0%.

Q: And the inhibition [11]?
A: Its inhibition is 9%.

Q: And the inhibition [12]?
A: Its inhibition is 0%.

Q: And the inhibition (Bos taurus)?
A: The inhibition was -7%.

Q: And the inhibition [13]?
A: The inhibition was 6%.

Q: And the inhibition [14]?
A: Its inhibition is -1%.

Q: What about the inhibition [15] of the same molecule?
A: The inhibition was -10%.

Q: What about the inhibition (Caspase-1 (Homo sapiens)) of the same molecule?
A: The inhibition was 4%.

Q: What about the inhibition [16] of the same molecule?
A: The inhibition was 33%.

Q: And the Activity (Rattus norvegicus [17])?
A: Its Activity is “Active”.

Q: What about the inhibition [18] of the same molecule?
A: Its inhibition is -2%.

Q: What about the inhibition [19] of the same molecule?
A: Its inhibition is 4%.

Q: What about the inhibition [20] of the same molecule?
A: Its inhibition is 3%.

Q: And the inhibition [21]?
A: The inhibition was -2%.

Q: What about the Activity (Rattus norvegicus [22]) of the same molecule?
A: The Activity was “Active”.

Q: And the inhibition [23]?
A: The inhibition was 14%.

Q: What about the inhibition [24] of the same molecule?
A: The inhibition was 22%.

Q: And the inhibition [25]?
A: The inhibition was 10%.

Q: And the inhibition [26]?
A: The inhibition was 26%.

Q: And the inhibition (Rattus norvegicus [27])?
A: Its inhibition is 36%.

Q: And the inhibition [28]?
A: Its inhibition is 16%.

Q: And the inhibition [29]?
A: Its inhibition is 2%.

Q: And the inhibition [30]?
A: The inhibition was 6%.

Q: What about the inhibition [31] of the same molecule?
A: Its inhibition is -8%.

Q: And the inhibition [32]?
A: Its inhibition is 7%.

Q: What about the inhibition [33] of the same molecule?
A: The inhibition was 2%.

Q: What about the inhibition (Rattus norvegicus [34]) of the same molecule?
A: Its inhibition is 0%.

Q: And the inhibition [35]?
A: Its inhibition is -8%.

Q: What about the inhibition [36] of the same molecule?
A: Its inhibition is 69%.
